Results on two compounds are retold here after ChEMBL document CHEMBL4196017, “Design, synthesis and identification of silicon-containing HCV NS5A inhibitors with pan-genotype activity” (Eur J Med Chem, 2018).

The Cmax is the highest concentration seen after dosing. The half-life is the time needed for the level to fall by half in the phase considered. Low values mean fast loss, high ones slow loss. The term Tmax denotes the time from dosing to the highest level. A word on the AUC(0-t): it is exposure summed from dosing to a finite time, without extrapolation to infinity. A lower AUC(0-t) goes with less exposure.

In series [1] the target is T1, Nonstructural protein 5A (Hepatitis C virus) (UniProt Q5L478).
T1 sequence (whole entry): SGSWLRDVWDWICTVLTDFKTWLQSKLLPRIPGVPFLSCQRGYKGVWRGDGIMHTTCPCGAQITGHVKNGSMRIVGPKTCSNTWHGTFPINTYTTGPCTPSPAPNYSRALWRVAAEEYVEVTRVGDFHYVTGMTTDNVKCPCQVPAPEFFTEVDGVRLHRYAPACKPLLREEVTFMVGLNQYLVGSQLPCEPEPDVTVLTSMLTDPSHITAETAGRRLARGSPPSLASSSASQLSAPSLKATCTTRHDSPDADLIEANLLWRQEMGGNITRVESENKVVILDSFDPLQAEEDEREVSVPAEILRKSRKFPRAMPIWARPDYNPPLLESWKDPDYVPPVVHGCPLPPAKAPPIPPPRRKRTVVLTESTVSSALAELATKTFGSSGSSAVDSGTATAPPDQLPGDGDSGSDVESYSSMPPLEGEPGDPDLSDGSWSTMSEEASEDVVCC
Briefly: Potency index, ratio of ombitasvir IC50 to compound IC50 for inhibition of NS5A in HCV genotype 3a infected in human HuH7 replicon cells expressing HCV genotype 1b chimeric replicon. The format is cell-based. The note with it: Hepatitis C virus subtype 3a.

The target in series [2] is T1, Nonstructural protein 5A (Hepatitis C virus). Nature of the series: Potency index, ratio of ombitasvir IC50 to compound IC50 for inhibition of NS5A in HCV genotype 6a infected in human HuH7 replicon cells expressing HCV genotype 1b chimeric replicon. The class given is cell-based. The settings on record: Hepatitis C virus subtype 6a. On the technique in general: In antiviral work, replicon cells carry a viral genome segment that copies itself.

Series [3] in a line: Cmax in mouse at 10 mg/kg, ig administered as single dose by UPLC-MS/MS analysis. The class given is ADME, organism-based. Also on record: dose 10 mg/kg, route intragastric. The settings on record: in vivo, po. The gist of the method: (§1)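 Adult male mice (12 h light-dark, 22 °C, 55% humidity) fasted 12 h with free water, then given a single 10 mg/kg intragastric dose; plasma concentrations by UPLC-MS/MS; PK parameters calculated by software.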

The nature of series [4]: Half life in mouse at 10 mg/kg, ig administered as single dose by UPLC-MS/MS analysis. The settings on record: in vivo, po. The class given is ADME, organism-based. Put shortly:
as §1

A short description of series [5]: Metabolic stability in rat liver microsomes assessed as parent compound remaining at 0.2 uM preincubated for 5 mins followed by NADPH addition measured up to 60 mins by UPLC-MS/MS analysis. The class given is ADME, microsome. The settings on record: read-out: Stability. Put shortly: (§2)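 Pooled mouse, rat or human liver microsomes 0.2 mg/mL with 1 mM NADPH, 5 mM MgCl2, 100 mM potassium phosphate pH 7.4 and 0.2 µM compound; 5-min preincubation at 37 °C, NADPH start, sampled at 5, 15, 30, 60 min; ice-cold acetonitrile stop; UPLC-MS/MS; percent parent remaining at 60 min.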

The nature of series [6]: Tmax in mouse at 10 mg/kg, ig administered as single dose by UPLC-MS/MS analysis. The note with it: in vivo, po. The format is ADME, organism-based. The gist of the method: as §1
A short description of series [7]: Metabolic stability in mouse liver microsomes assessed as parent compound remaining at 0.2 uM preincubated for 5 mins followed by NADPH addition measured up to 60 mins by UPLC-MS/MS analysis. The note with it: read-out: Stability. The format is ADME, microsome. The gist of the method:
as §2
On the technique in general: Microsomes from liver hold many membrane-bound enzymes, among them those of drug oxidation.

The nature of series [8]: AUC (0 to t) in mouse at 10 mg/kg, ig administered as single dose by UPLC-MS/MS analysis. The class given is ADME, organism-based. The settings on record: in vivo, po. Put shortly: as §1
The nature of series [9]: Metabolic stability in human liver microsomes assessed as parent compound remaining at 0.2 uM preincubated for 5 mins followed by NADPH addition measured up to 60 mins by UPLC-MS/MS analysis. The format is ADME, microsome. The note with it: read-out: Stability. The gist of the method: as §2

`COC(=O)N[C@H](C(=O)N1CCC[C@H]1C(=O)Nc1ccc([C@@H]2CC[C@@H](c3ccc(NC(=O)[C@@H]4CCCN4C(=O)[C@@H](NC(=O)OC)C(C)C)cc3)N2c2ccc([Si](C)(C)C)cc2)cc1)C(C)C`: the Ratio IC50 worked out at 2.3 in series [1] and 2.4 in series [2]. Further, the Cmax in series [3] turned out to be 262 ng/mL. In addition, the half-life in [4] is 8.8 h. Also, the remaining at 1 h, 0.2 µM came out at 101% in [5], 93.3% in series [7] and 99.2% in series [9]. Further, the Tmax in series [6] amounted to 3 h. Besides, in series [8], the AUC(0-t) stood at 2910 ng·h/mL.
`COC(=O)N[C@H](C(=O)N1CCC[C@H]1C(=O)Nc1ccc([C@@H]2CC[C@@H](c3ccc(NC(=O)[C@@H]4CCCN4C(=O)[C@@H](NC(=O)OC)C(C)C)cc3)N2c2ccc([Si](C)(C)C(C)(C)C)cc2)cc1)C(C)C`: the Ratio IC50 in series [1] worked out at 7.2; in series [2] it was 3.7. In addition, the Cmax in series [3] came to 211 ng/mL. Also, in series [4], the half-life was 34.7 h. The remaining at 1 h, 0.2 µM in series [5] worked out at 87%; in [7], 92.1%; in series [9], 84.3%. Besides, the Tmax in series [6] worked out at 3 h. In [8], this compound returned an AUC(0-t) of 3520 ng·h/mL.
